Experimental data: ChEMBL document CHEMBL1212759, “Antifungal activity of colistin against mucorales species in vitro and in a murine model of Rhizopus oryzae pulmonary infection” (Antimicrob Agents Chemother, 2010)
Active and inactive are the calls of the source.

How the values were obtained:
Mucor circinelloides [1] = assay: Antimicrobial activity against Mucor circinelloides isolate 4030 after 24 hrs in RMPI 1640 medium by broth microdilution method; type: functional, organism-based
Summary of the method: (§1)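 Colistin was serially diluted from 64 to 0.06 μg/ml in RPMI 1640 with glucamine and without bicarbonate. Fresh spores from 48–72 h YAG plates were added at 0.5 × 10^4 to 4 × 10^4 cells/ml. Plates were incubated 24 h at 37°C. MIC was read visually as the lowest concentration giving 100% growth inhibition.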

Rhizopus arrhizus [2] = assay: Antimicrobial activity against Rhizopus oryzae assessed as reduction in hyphal viability at 8 ug/ml after 24 hrs by XTT assay; type: functional, organism-based
Summary of the method: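 R. oryzae mycelia were shaken at 37°C in RPMI 1640 with colistin, amphotericin B or both; drug-free RPMI served as control. At 0, 2, 6 and 24 h, pellets received XTT (1 mg) plus menadione (0.17 mg) in 1 ml PBS for 1 h at 37°C, then OD405 was read. Viability is drug OD405 divided by control OD405; at least three experiments.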

Rhizopus arrhizus [3] = assay: Antimicrobial activity against Rhizopus oryzae isolate 5879 after 24 hrs in RMPI 1640 medium by broth microdilution method; type: functional, organism-based
Summary of the method: (§2)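 Broth microdilution in RPMI 1640 with […], without bicarbonate. Colistin was serially diluted 64 to 0.06 μg/ml. Spores came from YAG plates grown 48–72 h at 37°C, were filtered and counted, and were inoculated at 0.5 × 10^4 to 4 × 10^4 cells/ml. Plates were incubated 24 h at 37°C. MIC was read visually as the lowest concentration giving 100% growth inhibition.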

[4] = tested on: Cunninghamella bertholletiae; assay: Antimicrobial activity against Cunninghamella bertholletiae isolate 6733 after 24 hrs in RMPI 1640 medium by broth microdilution method; type: functional, organism-based; summary of the method: as §1
Rhizopus arrhizus [5] = assay: Antimicrobial activity against Rhizopus oryzae isolate 5799 after 24 hrs in RMPI 1640 medium by broth microdilution method; type: functional, organism-based; summary of the method: as §1
Rhizopus arrhizus [6] = assay: Antimicrobial activity against Rhizopus oryzae isolate 4549 after 24 hrs in yeast nitrogen base complete medium by broth microdilution method; type: functional, organism-based
Summary of the method: (§3)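 Broth microdilution in YNB complete medium with colistin at 128 to 0.12 μg/ml. Freshly collected spores were inoculated at 0.5 × 10^4 to 4 × 10^4 cells/ml and incubated 24 h at 37°C. MIC was read visually as the lowest concentration with complete (100%) growth inhibition.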

Rhizopus arrhizus [7] = assay: Antimicrobial activity against Rhizopus oryzae assessed as vacuolar and plasma membrane damage at 32 ug/ml by FM4-64 staining; type: functional, organism-based
Summary of the method: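 Germlings at 5 × 10^6/ml were loaded with 5 μM FM4-64 in RPMI 1640 for 30 min at 30°C in the dark. After washing in PBS, they were exposed to colistin at the MIC and MFC, or drug-free RPMI, for 60 min at 37°C. Membranes were viewed by fluorescence microscopy with a rhodamine filter.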

[8] = tested on: Cunninghamella bertholletiae; assay: Antimicrobial activity against Cunninghamella bertholletiae isolate 5633 after 24 hrs in RMPI 1640 medium by broth microdilution method; type: functional, organism-based; summary of the method: as §1
Rhizopus arrhizus [9] = assay: Antimicrobial activity against Rhizopus oryzae isolate 6093 after 24 hrs in yeast nitrogen base complete medium by broth microdilution method; type: functional, organism-based
Summary of the method: (§4)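 Microdilution was done in yeast nitrogen base complete medium, with colistin serially diluted 128 to 0.12 μg/ml. Spores were harvested from YAG plates (48–72 h, 37°C), washed, filtered and counted, then added at 0.5 × 10^4 to 4 × 10^4 cells/ml. After 24 h at 37°C, MIC was taken visually as the lowest concentration with complete growth inhibition.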

Mucor circinelloides [10] = assay: Antimicrobial activity against Mucor circinelloides isolate 5904 after 24 hrs in RMPI 1640 medium by broth microdilution method; type: functional, organism-based; summary of the method: as §1
Rhizopus arrhizus [11] = assay: Antimicrobial activity against Rhizopus oryzae at 16 ug/disk after 24 hrs by disk diffusion method; type: functional, organism-based
Summary of the method: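 Paper disks loaded with 8, 16 or 32 μg colistin were placed on agar plates inoculated with 200 μl of a 10^6 cells/ml R. oryzae spore suspension. After 24 h at 37°C, the diameter of the inhibition zone was measured.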

[12] = tested on: Cunninghamella bertholletiae; assay: Antimicrobial activity against Cunninghamella bertholletiae isolate 6733 after 24 hrs in yeast nitrogen base complete medium by broth microdilution method; type: functional, organism-based; summary of the method: as §3
Rhizopus arrhizus [13] = assay: Antimicrobial activity against Rhizopus oryzae isolate 6725 after 24 hrs in yeast nitrogen base complete medium by broth microdilution method; type: functional, organism-based; summary of the method: as §4
Rhizopus homothallicus = assay: Antimicrobial activity against Rhizopus homothallicus isolate 5910 after 24 hrs in yeast nitrogen base complete medium by broth microdilution method; type: functional; summary of the method: as §3
Rhizopus arrhizus [14] = assay: Antimicrobial activity against Rhizopus oryzae isolate 4153 after 24 hrs in RMPI 1640 medium by broth microdilution method; type: functional, organism-based; summary of the method: as §1
Rhizopus arrhizus [15] = assay: Antimicrobial activity against Rhizopus oryzae assessed as plasma membrane disruption-related ATP release at 32 ug/ml after 30 mins by Cell Titer-Glo luminescent assay; type: functional, organism-based
Summary of the method: (§5)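 Spores at 10^7 cells/ml in RPMI 1640 were germinated about 6 h at 37°C. Germlings were resuspended in RPMI with colistin at 8 or 32 μg/ml, or drug-free, and shaken at 37°C. Supernatants taken at 5, 30, 60 and 90 min were assayed for released ATP by CellTiter-Glo luminescence.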

Rhizopus arrhizus [16] = assay: Fungicidal activity against Rhizopus oryzae 5799 after 6 hrs by DiBAC staining; type: functional, organism-based
Summary of the method: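 Spores were grown to mycelia in RPMI 1640 plus 0.15% Junlon, shaken 18 h at 37°C. Mycelia were pelleted and exposed 6 h at 37°C with shaking to colistin (two levels), amphotericin B 2 μg/ml, or drug-free medium. They were washed in MOPS pH 7, stained with DiBAC 2 μg/ml for 1 h in the dark at ambient temperature, and imaged by fluorescence microscopy with an FITC filter.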

Rhizopus arrhizus [17] = assay: Antimicrobial activity against Rhizopus oryzae assessed as plasma membrane disruption-related ATP release at 32 ug/ml after 5 mins by Cell Titer-Glo luminescent assay; type: functional, organism-based; summary of the method: as §5
Mucor circinelloides [18] = assay: Antimicrobial activity against Mucor circinelloides isolate 5904 after 24 hrs in yeast nitrogen base complete medium by broth microdilution method; type: functional, organism-based; summary of the method: as §3
Rhizopus [19] = assay: Antimicrobial activity against Rhizopus sp. isolate 4523 after 24 hrs in RMPI 1640 medium by broth microdilution method; type: functional, organism-based; summary of the method: as §2
[20] = tested on: Cunninghamella bertholletiae; assay: Antimicrobial activity against Cunninghamella bertholletiae isolate 6694 after 24 hrs in RMPI 1640 medium by broth microdilution method; type: functional, organism-based; summary of the method: as §1
Rhizopus [21] = assay: Antimicrobial activity against […] isolate 6254 after 24 hrs in yeast nitrogen base complete medium by broth microdilution method; type: functional, organism-based; summary of the method: as §3
Rhizopus arrhizus [22] = assay: Antimicrobial activity against Rhizopus oryzae isolate 3140 after 24 hrs in RMPI 1640 medium by broth microdilution method; type: functional, organism-based; summary of the method: as §1
Mucor circinelloides [23] = assay: Antimicrobial activity against Mucor circinelloides isolate 4480 after 24 hrs in RMPI 1640 medium by broth microdilution method; type: functional, organism-based; summary of the method: as §1

COLISTIN
8 µg/mL: MIC (Rhizopus arrhizus [5])
19 mm: inhibition zone (IZ) (Rhizopus arrhizus [11])
active: Activity (Rhizopus arrhizus [7]) | Activity (Rhizopus arrhizus [15]) | Activity (Rhizopus arrhizus [16]) Dose-dependent effect | Activity (Rhizopus arrhizus [17])
inactive: inhibition (Rhizopus arrhizus [2])
16 µg/mL: MIC (Mucor circinelloides [1]) | MIC [8] | MIC (Mucor circinelloides [10]) | MIC (Rhizopus arrhizus [14]) | MIC (Rhizopus [19]) | MIC [20] | MIC (Rhizopus arrhizus [22]) | MIC (Mucor circinelloides [23])
128 µg/mL: MIC (Rhizopus arrhizus [6]) | MIC (Rhizopus arrhizus [9]) | MIC [12] | MIC (Rhizopus arrhizus [13]) | MIC (Rhizopus homothallicus) | MIC (Mucor circinelloides [18]) | MIC (Rhizopus [21])
32 µg/mL: MFC (Rhizopus arrhizus [3]) | MIC (Rhizopus arrhizus [3]) | MIC [4] | MFC (Rhizopus arrhizus [5]) | MFC (Rhizopus arrhizus [22]) | MFC (Mucor circinelloides [23])
> 128 µg/mL: MFC (Rhizopus arrhizus [6]) | MFC (Rhizopus arrhizus [9]) | MFC [12] | MFC (Rhizopus arrhizus [13]) | MFC (Rhizopus homothallicus) | MFC (Mucor circinelloides [18]) | MFC (Rhizopus [21])
64 µg/mL: MFC (Mucor circinelloides [1]) | MFC [4] | MFC [8] | MFC (Mucor circinelloides [10]) | MFC (Rhizopus arrhizus [14]) | MFC (Rhizopus [19]) | MFC [20]
